# Results reported in ChEMBL document CHEMBL4837217, “Design, synthesis, in vitro and in vivo biological evaluation of pyranone-piperazine analogs as potent antileishmanial agents” (Eur J Med Chem, 2021).
# The source made the active and inactive calls. The calls are words filed in the database; no cut-off is given here.
# How the values were obtained:
# Leishmania donovani [1] = test: Antileishmanial activity against Leishmania donovani MHOM/IN/80/Dd8 infected in BALB/c mouse assessed as reduction in intracellular amastigote burden in liver at 50 mg/kg, ip for 5 days and measured at 1 week post-treatment by Giemsa staining based assay relative to control; type: functional; settings: MHOM/IN/80/Dd8, ip, 288 h, time 12 day
# In short: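 Female BALB/c mice (20–25 g), 5/group, infected iv with 2 × 10^7 stationary-phase L. donovani promastigotes. Infection confirmed at 2 wk, then 50 mg/kg ip daily for 5 consecutive days. Vehicle was 5% DMSO. Sacrificed day 7 post-treatment. Giemsa-stained liver/spleen impression smears counted as amastigotes/1000 nucleated cells, expressed as LDU (amastigotes per nucleated cell × organ weight in mg), compared with untreated infected controls.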
# Splenocyte [2] = test: Immunomodulatory activity in BALB/c mouse infected with Leishmania donovani amastigotes assessed as increase in IL-12 level in splenocytes supernatants at 50 mg/kg, ip for 5 days; type: functional, organism-based; settings: time 5.0 day
# Leishmania donovani [3] = test: Induction of apoptosis in Leishmania donovani MHOM/IN/80/Dd8 promastigotes assessed as increase in cytochrome c release by measuring increase in cytochrome c level in cytosol at 50 uM incubated for 12 to 72 hrs by Western blot analysis; type: functional, organism-based; settings: time 12-72 hrs
# In short: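 Promastigotes treated with 50 µM for 12, 24, 48 and 72 h, then washed in PBS. Cell fractionation buffer applied 10 min on ice, cells homogenized, centrifuged 10,000 × g for 25 min at 4 °C. Cytosolic and mitochondrial fractions immunoblotted for cytochrome c. Loading controls were actin (cytosol) and COX-4 (mitochondria).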
# Splenocyte [4] = test: Immunomodulatory activity in BALB/c mouse infected with Leishmania donovani amastigotes assessed as increase in IFN-gamma level in splenocytes supernatants at 50 mg/kg, ip for 5 days; type: functional, organism-based; settings: time 5.0 day
# Leishmania donovani [5] = test: Induction of apoptosis in Leishmania donovani MHOM/IN/80/Dd8 promastigotes assessed as late apoptotic cells at 50 uM measured after 72 hrs by Alexa fluor488-AnnexinV/PI staining based FACSCalibur flow cytometry analysis (reference value: 0.7%); type: functional
# Leishmania donovani [6] = test: Induction of apoptosis in Leishmania donovani MHOM/IN/80/Dd8 promastigotes assessed as early apoptotic cells at 50 uM measured after 48 hrs by Alexa fluor488-AnnexinV/PI staining based FACSCalibur flow cytometry analysis (reference value: 10.3%); type: functional
# Leishmania donovani [7] = test: Antileishmanial activity against amastigote stage of Leishmania donovani MHOM/IN/80/Dd8 harboring luciferase gene infected in mouse J774 cells assessed as parasite growth inhibition by Giemsa staining based analysis; type: functional, organism-based; settings: time 12-72 hrs, TDE = time-dependent effect
# In short: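 J774 macrophages are infected for 24 h with stationary-phase luciferase-transfected Dd8 promastigotes at a 1:8 ratio in chamber slides. After compound treatment, cells are fixed and Giemsa-stained, and intracellular amastigotes are counted by microscopy.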
# Splenocyte [8] = test: Immunomodulatory activity in BALB/c mouse infected with Leishmania donovani amastigotes assessed as decrease in IL-10 level in splenocytes supernatants at 50 mg/kg, ip for 5 days; type: functional, organism-based; settings: time 5.0 day
# Leishmania donovani [9] = test: Antileishmanial activity against amastigote stage of Leishmania donovani MHOM/IN/80/Dd8 harboring luciferase gene infected in mouse J774 cells assessed as parasite growth inhibition incubated for 72 hrs by Steady-Glo reagent based luciferase assay; type: functional, organism-based; settings: MHOM/IN/80/Dd8, J774, 72 h
# In short: (§1)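 J774 murine macrophages, 4 × 10⁴ cells/well in RPMI with 10% FBS for 24 h, are infected for 24 h at 37 °C, 5% CO₂ with stationary-phase luciferase-transfected L. donovani Dd8 promastigotes at a 1:8 macrophage:parasite ratio. Compounds are dissolved in DMSO. Luminescence is read after Steady-Glo is added in PBS. IC₅₀ is taken from a four-parameter Hill nonlinear regression. Miltefosine is the reference.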
# Leishmania donovani [10] = test: Antileishmanial activity against amastigote stage of Leishmania donovani MHOM/IN/80/Dd8 harboring luciferase gene infected in mouse J774 cells assessed as parasite killing incubated for 72 hrs by Steady-Glo reagent based luciferase assay; type: functional, organism-based; settings: dose 3.12-50 µM; in short: as §1
# Leishmania donovani [11] = test: Induction of apoptosis in Leishmania donovani MHOM/IN/80/Dd8 promastigotes assessed as DNA fragmentation by measuring bright green coloured positive apoptotic nuclei at 50 uM incubated for 72 hrs by TUNEL staining based confocal microscopic analysis; type: functional, organism-based
# In short: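 Log-phase promastigotes treated with 50 µM for 72 h, washed, adhered to poly-L-lysine slides and fixed in 4% paraformaldehyde. Permeabilized in ice-cold 70% ethanol 30 min. Labeled with TdT/BrdUTP 60 min at 37 °C, then Alexa Fluor 488 anti-BrdU 30 min and PI/RNase A 30 min. Imaged by confocal microscopy; vehicle was 0.1% DMSO.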
# Leishmania donovani [12] = test: Induction of apoptosis in Leishmania donovani MHOM/IN/80/Dd8 promastigotes assessed as late apoptotic cells at 50 uM measured after 48 hrs by Alexa fluor488-AnnexinV/PI staining based FACSCalibur flow cytometry analysis (reference value: 0.7%); type: functional
# [13] = Cytotoxicity against mouse J774 cells assessed as reduction in cell viability incubated for 72 hrs by MTT assay; type: cell-based
# In short: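 J774 macrophages seeded at 1 × 10^5 cells/well overnight, then exposed to graded concentrations (7.81–500 µM) for 72 h at 37 °C, 5% CO2. MTT (5 mg/mL) added for 2 h, formazan solubilized in DMSO and read at 570 nm. CC50 taken as 50% viability loss relative to untreated cells.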
# Leishmania donovani [14] = test: Antileishmanial activity against amastigote stage of Leishmania donovani MHOM/IN/80/Dd8 harboring luciferase gene infected in mouse J774 cells assessed as parasite growth inhibition at 25 uM incubated for 72 hrs by Steady-Glo reagent based luciferase assay; type: functional; settings: MHOM/IN/80/Dd8, J774; in short: as §1
# Leishmania donovani [15] = test: Antileishmanial activity against log phase of Leishmania donovani MHOM/IN/80/Dd8 promastigotes assessed as reduction in cell viability at 50 uM incubated for 72 hrs by MTT assay; type: functional
# In short: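 Log-phase luciferase-transfected L. donovani Dd8 promastigotes (M199 + 10% FBS, 24 °C) treated with compounds at 25 and 50 µM in DMSO, with 0.1% DMSO vehicle control. After 72 h, MTT added 4 h. Formazan dissolved in DMSO, read at 570 nm. Percent inhibition reported as mean ± SD of at least three independent experiments in replicate.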
# Leishmania donovani [16] = test: Induction of mitochondrial membrane potential dysfunction in Leishmania donovani MHOM/IN/80/Dd8 promastigotes assessed as cells with mitochondrial depolarization at 50 uM incubated for 24 hrs by JC1 staining based flow cytometry (reference value: 3.63%); type: functional
# In short: (§2)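 Promastigotes (1 × 10^6 cells/mL) exposed to 50 µM for 24–72 h, or to IC50 for 72 h. CCCP (50 µM final) served as depolarization positive control. Cells washed, stained with JC-1 (2 µM final) 30 min at 37 °C, 5% CO2. Red-to-green fluorescence shift measured by flow cytometry.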
# Leishmania donovani [17] = test: Induction of mitochondrial membrane potential dysfunction in Leishmania donovani MHOM/IN/80/Dd8 promastigotes assessed as cells with mitochondrial depolarization at IC50 incubated for 72 hrs by JC1 staining based flow cytometry (reference value: 6.6%); type: functional; in short: as §2
# Leishmania donovani [18] = test: Induction of mitochondrial membrane potential dysfunction in Leishmania donovani MHOM/IN/80/Dd8 promastigotes assessed as cells with mitochondrial depolarization at 50 uM incubated for 48 hrs by JC1 staining based flow cytometry (reference value: 3.63%); type: functional; in short: as §2
smiles,measurement,setting,value
N#Cc1c(N2CCN(c3ccccc3O)CC2)cc(-c2ccccc2)oc1=O,inhibition in vivo at 50 mg/kg,Leishmania donovani [1],67.3%
same,Activity,Splenocyte [2],inactive
same,Activity,Leishmania donovani [3],Active
same,Activity,Splenocyte [4],inactive
same,Activity,Leishmania donovani [5],13.1%
same,Activity,Leishmania donovani [6],39.1%
same,Activity,Leishmania donovani [7],Tde
same,Activity,Splenocyte [8],inactive
same,IC50,Leishmania donovani [9],11.1 µM
same,Activity,Leishmania donovani [10],Dose-Dependent Effect
same,Activity,Leishmania donovani [11],Active
same,Activity,Leishmania donovani [12],2.3%
same,CC50 at 72 h,[13],351 µM
same,inhibition at 25 µM,Leishmania donovani [14],84.2%
same,inhibition at 50 µM,Leishmania donovani [15],85.2%
same,Activity,Leishmania donovani [16],32.9%
same,Activity,Leishmania donovani [17],22.9%
same,Activity,Leishmania donovani [18],54.1%
